Activity calls are given as the source filed them. The calls are words filed in the database; no cut-off is given here.
Columns and labels:
[1] = tested on: DU-145; experiment: Cell cycle arrest in human DU145 cells assessed as accumulation of cells at G1 phase at 100 uM after 72 hrs using propidium iodide stain by flow cytometry; format: functional
Method in brief: (§1)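 DU145 cells treated with 1, 5, 10 or 100 µM for 24 or 72 h; vehicle 1% DMSO in water. Adherent and floating cells pooled, fixed in PBS-MeOH (1:2) at 4 °C for at least 18 h, then stained 30 min at room temperature in the dark with propidium iodide 50 µg/mL plus RNase A 50 µg/mL. Flow cytometry, excitation 488 nm, emission above 580 nm, doublets gated out. Sub-G1 region taken as DNA damage; at least three runs.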

[2] = tested on: DU-145; experiment: Cell cycle arrest in human DU145 cells assessed as accumulation of cells at sub-G1 phase at 10 uM after 24 hrs using propidium iodide stain by flow cytometry; format: functional; method in brief: as §1
[3] = tested on: DU-145; experiment: Cell cycle arrest in human DU145 cells assessed as accumulation of cells at G1 phase at 1 uM after 72 hrs using propidium iodide stain by flow cytometry; format: functional; method in brief: as §1
[4] = tested on: DU-145; experiment: Induction of apoptosis in human DU145 cells assessed as caspase3 activation at 10 uM by ELISA; format: functional, cell-based
Method in brief: (§2)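 DU145 cells treated with 10 µM for 1, 3, 6, 12 and 24 h and lysed. Lysate (60 µg) incubated with Ac-DEVD-pNA or Ac-LEHD-pNA in PIPES buffer pH 7.2 at 37 °C for 1 h in the dark. pNA release read at 405 nm and expressed as percent change against untreated control.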

[5] = tested on: DU-145; experiment: Induction of apoptosis in human DU145 cells assessed as increase in intracellular ROS level at 10 uM by DCHF-DA assay; format: functional, cell-based
[6] = tested on: DU-145; experiment: Cell cycle arrest in human DU145 cells assessed as accumulation of cells at G1 phase at 5 uM after 72 hrs using propidium iodide stain by flow cytometry; format: functional; method in brief: as §1
[7] = tested on: DU-145; experiment: Cell cycle arrest in human DU145 cells assessed as accumulation of cells at G1 phase at 5 uM after 24 hrs using propidium iodide stain by flow cytometry; format: functional; method in brief: as §1
[8] = tested on: DU-145; experiment: Cell cycle arrest in human DU145 cells assessed as accumulation of cells at S phase at 10 uM after 72 hrs using propidium iodide stain by flow cytometry; format: functional; method in brief: as §1
[9] = tested on: DU-145; experiment: Reduction of mitochondrial membrane potential in human DU145 cells using rhodamine 123 staining by spectrophotofluorimeter; format: functional, cell-based
Method in brief: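 DU145 cells incubated 6, 12, 18 or 24 h with or without 10 and 100 µM, then given 10 µM rhodamine 123 in serum-free medium for 15 min at 37 °C. Collected cells read within 15 min by spectrofluorimeter (ex 495, em 520 nm); three experiments.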

[10] = tested on: DU-145; experiment: Induction of apoptosis in human DU145 cells assessed as caspase9 activation after 24 hrs by ELISA; format: functional, cell-based; details: TDE = time-dependent effect; method in brief: as §2
[11] = tested on: DU-145; experiment: Cell cycle arrest in human DU145 cells assessed as accumulation of cells at sub-G1 phase at 5 uM after 72 hrs using propidium iodide stain by flow cytometry; format: functional; method in brief: as §1
[12] = tested on: DU-145; experiment: Cell cycle arrest in human DU145 cells assessed as accumulation of cells at G2/M phase at 5 uM after 72 hrs using propidium iodide stain by flow cytometry; format: functional; method in brief: as §1
[13] = tested on: DU-145; experiment: Cell cycle arrest in human DU145 cells assessed as accumulation of cells at sub-G1 phase at 1 uM after 72 hrs using propidium iodide stain by flow cytometry; format: functional; method in brief: as §1
[14] = tested on: DU-145; experiment: Cell cycle arrest in human DU145 cells assessed as accumulation of cells at G1 phase at 100 uM after 24 hrs using propidium iodide stain by flow cytometry; format: functional; method in brief: as §1
[15] = tested on: DU-145; experiment: Cell cycle arrest in human DU145 cells assessed as accumulation of cells at S phase at 5 uM after 24 hrs using propidium iodide stain by flow cytometry; format: functional; method in brief: as §1
[16] = tested on: DU-145; experiment: Cell cycle arrest in human DU145 cells assessed as accumulation of cells at sub-G1 phase at 1 uM after 24 hrs using propidium iodide stain by flow cytometry; format: functional; method in brief: as §1
[17] = tested on: DU-145; experiment: Cell cycle arrest in human DU145 cells assessed as accumulation of cells at sub-G1 phase at 100 uM after 24 hrs using propidium iodide stain by flow cytometry; format: functional; method in brief: as §1
[18] = tested on: DU-145; experiment: Cell cycle arrest in human DU145 cells assessed as accumulation of cells at G2/M phase at 5 uM after 24 hrs using propidium iodide stain by flow cytometry; format: functional; method in brief: as §1
[19] = tested on: DU-145; experiment: Cell cycle arrest in human DU145 cells assessed as accumulation of cells at S phase at 100 uM after 72 hrs using propidium iodide stain by flow cytometry; format: functional; method in brief: as §1
[20] = tested on: DU-145; experiment: Cell cycle arrest in human DU145 cells assessed as accumulation of cells at G2/M phase at 1 uM after 24 hrs using propidium iodide stain by flow cytometry; format: functional; method in brief: as §1
[21] = tested on: DU-145; experiment: Cell cycle arrest in human DU145 cells assessed as accumulation of cells at G1 phase at 10 uM after 72 hrs using propidium iodide stain by flow cytometry; format: functional; method in brief: as §1
[22] = tested on: DU-145; experiment: Induction of apoptosis in human DU145 cells assessed as change in cellular morphology after 24 hrs by Hoechst 33342 stainig; format: functional, cell-based
Method in brief: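 DU145 cells exposed to 1 and 100 µM for 24 h, vehicle 1% DMSO. Fixed in 3.7% paraformaldehyde, stained with Hoechst 33342 (5 µg/mL) at 37 °C for 1 h and examined by fluorescence microscopy. Cells with reduced nuclear size, chromatin condensation or nuclear fragmentation scored as apoptotic.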

[23] = tested on: DU-145; experiment: Cell cycle arrest in human DU145 cells assessed as accumulation of cells at G2/M phase at 10 uM after 72 hrs using propidium iodide stain by flow cytometry; format: functional; method in brief: as §1
[24] = tested on: DU-145; experiment: Cell cycle arrest in human DU145 cells assessed as accumulation of cells at sub-G1 phase at 10 uM after 72 hrs using propidium iodide stain by flow cytometry; format: functional; method in brief: as §1
[25] = tested on: DU-145; experiment: Cell cycle arrest in human DU145 cells assessed as accumulation of cells at sub-G1 phase at 100 uM after 72 hrs using propidium iodide stain by flow cytometry; format: functional; method in brief: as §1
[26] = tested on: DU-145; experiment: Cell cycle arrest in human DU145 cells assessed as accumulation of cells at G2/M phase at 100 uM after 24 hrs using propidium iodide stain by flow cytometry; format: functional; method in brief: as §1

CCCCCCCCCCCCCCCCCCCCCCCC/C=C(/C(=O)OC)[C@@H](O)C(C)=O [SECOTENUIFOLIDE A]
Activity [1]: 28.57%
Activity [2]: 19.72%
Activity [3]: 53.11%
Activity [4]: Active
Activity [5]: Active
Activity [6]: 48.96%
Activity [7]: 34.96%
Activity [8]: 3.62%
Activity [9]: Active
Activity [10]: tde
Activity [11]: 14.24%
Activity [12]: 31.74%
Activity [13]: 9.75%
Activity [14]: 35.57%
Activity [15]: 4.96%
Activity [16]: 6.56%
Activity [17]: 24.88%
Activity [18]: 37.88%
Activity [19]: 5.38%
Activity [20]: 43.3%
Activity [21]: 48.3%
Activity [22]: Active
Activity [23]: 30.83%
Activity [24]: 16.18%
Activity [25]: 32.57%
Activity [26]: 26.4%

Source: ChEMBL document CHEMBL1154279, “Cytotoxic compounds from the stems of Cinnamomum tenuifolium” (J Nat Prod, 2009)
